Experiments:
CWR22R [1] = assay: Antiproliferative activity against human 22Rv1 cells assessed as reduction in cell growth incubated for 96 hrs by propidium iodide based 2D monolayer assay; format: functional; details: 22Rv1, 96 h
Summary of the method: (§1)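 After 24 h recovery, compound in medium or medium alone (control wells) was added at 10 half-log concentrations from 0.0032 to 100 µM, in triplicate, with at most 0.3% DMSO. After 96 h, wells were PBS-washed, stained with 7 µg/ml PI and 0.1% Triton X-100, and fluorescence read at 530/620 nm. IC50 came from a 4-parameter fit, geometric mean.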

VCaP = assay: Antiproliferative activity against human VCaP cells assessed as T/C value at 3.2 uM incubated for 96 hrs by propidium iodide based 2D monolayer assay; format: functional
Summary of the method: as §1, with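 “Cells were kept in RPMI 1640 with 25 mM HEPES, 10% FCS and gentamicin at 37 °C under 5% CO2, and plated at 4,000-20,000 cells/well. After 24” for “After 24”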

LNCaP [2] = assay: Antiproliferative activity against human LNCAP cells assessed as T/C value at 1 x 10^-2 uM incubated for 96 hrs by propidium iodide based 2D monolayer assay; format: functional
Summary of the method: as §1, with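 “Cells were kept in RPMI 1640 with 25 mM HEPES, 10% FCS and gentamicin at 37 °C under 5% CO2, and plated at 4,000-20,000 cells/well. After 24” for “After 24”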

LNCaP [3] = assay: Antiproliferative activity against human LNCAP cells assessed as T/C value at 3.2 x 10^-1 uM incubated for 96 hrs by propidium iodide based 2D monolayer assay; format: functional
Summary of the method: as §1, with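 “Cells were kept in RPMI 1640 with 25 mM HEPES, 10% FCS and gentamicin at 37 °C under 5% CO2, and plated at 4,000-20,000 cells/well. After 24” for “After 24”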

LNCaP [4] = assay: Antiproliferative activity against human LNCAP cells assessed as T/C value at 1 x 10^1 uM incubated for 96 hrs by propidium iodide based 2D monolayer assay; format: functional
Summary of the method: as §1, with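 “Cells were kept in RPMI 1640 with 25 mM HEPES, 10% FCS and gentamicin at 37 °C under 5% CO2, and plated at 4,000-20,000 cells/well. After 24” for “After 24”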

LNCaP [5] = assay: Antiproliferative activity against human LNCAP cells assessed as T/C value at 3.2 x 10^1 uM incubated for 96 hrs by propidium iodide based 2D monolayer assay; format: functional
Summary of the method: as §1, with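 “Cells were kept in RPMI 1640 with 25 mM HEPES, 10% FCS and gentamicin at 37 °C under 5% CO2, and plated at 4,000-20,000 cells/well. After 24” for “After 24”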

CWR22R [6] = assay: Antiproliferative activity against human 22Rv1 cells assessed as T/C value at 3.2 uM incubated for 96 hrs by propidium iodide based 2D monolayer assay; format: functional
Summary of the method: as §1, with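 “Cells were kept in RPMI 1640 with 25 mM HEPES, 10% FCS and gentamicin at 37 °C under 5% CO2, and plated at 4,000-20,000 cells/well. After 24” for “After 24”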

CWR22R [7] = assay: Antiproliferative activity against human 22Rv1 cells assessed as T/C value at 1 x 10^2 uM incubated for 96 hrs by propidium iodide based 2D monolayer assay; format: functional
Summary of the method: as §1, with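 “Cells were kept in RPMI 1640 with 25 mM HEPES, 10% FCS and gentamicin at 37 °C under 5% CO2, and plated at 4,000-20,000 cells/well. After 24” for “After 24”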

DU-145 [8] = assay: Antiproliferative activity against human DU145 cells assessed as T/C value at 3.2 x 10^-2 uM incubated for 96 hrs by propidium iodide based 2D monolayer assay; format: functional; summary of the method: as §1
DU-145 [9] = assay: Antiproliferative activity against human DU145 cells assessed as T/C value at 3.2 uM incubated for 96 hrs by propidium iodide based 2D monolayer assay; format: functional
Summary of the method: as §1, with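 “Cells were kept in RPMI 1640 with 25 mM HEPES, 10% FCS and gentamicin at 37 °C under 5% CO2, and plated at 4,000-20,000 cells/well. After 24” for “After 24”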

DU-145 [10] = assay: Antiproliferative activity against human DU145 cells assessed as T/C value at 1 x 10^1 uM incubated for 96 hrs by propidium iodide based 2D monolayer assay; format: functional; summary of the method: as §1
DU-145 [11] = assay: Antiproliferative activity against human DU145 cells assessed as T/C value at 3.2 x 10^1 uM incubated for 96 hrs by propidium iodide based 2D monolayer assay; format: functional
Summary of the method: as §1, with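 “Cells were kept in RPMI 1640 with 25 mM HEPES, 10% FCS and gentamicin at 37 °C under 5% CO2, and plated at 4,000-20,000 cells/well. After 24” for “After 24”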

MCF7 [12] = assay: Antiproliferative activity against human MCF7 cells assessed as T/C value at 1 x 10^-2 uM incubated for 96 hrs by propidium iodide based 2D monolayer assay; format: functional
MCF7 [13] = assay: Antiproliferative activity against human MCF7 cells assessed as T/C value at 3.2 x 10^-2 uM incubated for 96 hrs by propidium iodide based 2D monolayer assay; format: functional
MCF7 [14] = assay: Antiproliferative activity against human MCF7 cells assessed as T/C value at 1 x 10^-1 uM incubated for 96 hrs by propidium iodide based 2D monolayer assay; format: functional
MCF7 [15] = assay: Antiproliferative activity against human MCF7 cells assessed as T/C value at 1 uM incubated for 96 hrs by propidium iodide based 2D monolayer assay; format: functional
MCF7 [16] = assay: Antiproliferative activity against human MCF7 cells assessed as T/C value at 3.2 uM incubated for 96 hrs by propidium iodide based 2D monolayer assay; format: functional
MCF7 [17] = assay: Antiproliferative activity against human MCF7 cells assessed as T/C value at 1 x 10^1 uM incubated for 96 hrs by propidium iodide based 2D monolayer assay; format: functional
MCF7 [18] = assay: Antiproliferative activity against human MCF7 cells assessed as T/C value at 3.2 x 10^1 uM incubated for 96 hrs by propidium iodide based 2D monolayer assay; format: functional
MCF7 [19] = assay: Antiproliferative activity against human MCF7 cells assessed as T/C value at 1 x 10^2 uM incubated for 96 hrs by propidium iodide based 2D monolayer assay; format: functional
MCF7 [20] = assay: Antiproliferative activity against human MCF7 cells assessed as reduction in cell growth incubated for 96 hrs by propidium iodide based 2D monolayer assay; format: functional; details: MCF7, 96 h
[21] = Metabolic stability in liver microsomes (unknown origin) assessed as intrinsic clearance per mg of protein at 3 uM measured upto 45 mins in presence of NADPH by LC-MS/MS analysis; format: ADME, Microsome; details: read-out: CLH
Summary of the method: (§2)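 Pooled liver microsomes at 0.5 mg/mL protein in 0.1 M phosphate buffer pH 7.4 were incubated with 3 μM compound (0.25% DMSO) at 37 °C. Reactions were started with 1 mM NADPH and sampled at 0, 5, 15, 30 and 45 min. A minus-NADPH control ran for 45 min. Reactions were quenched in methanol and analysed by LC-MS/MS to give CLint and t1/2.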

[22] = Metabolic stability in liver microsomes (unknown origin) assessed as half life at 3 uM measured upto 45 mins in presence of NADPH by LC-MS/MS analysis; format: ADME, Microsome; summary of the method: as §2
[23] = Protein binding in plasma (unknown origin) at 5 uM by LC-MS/MS analysis; format: ADME, cell-free; details: read-out: PPB (converted)
Summary of the method: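 Compound at 5 μM final in 100% plasma was dialysed against pH 7.4 buffer by equilibrium dialysis at 37 °C. Both sides were quantified by LC-MS/MS, unbound fraction was calculated, and results are given as % bound from duplicate experiments.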

hERG (KCNH2) = hERG (KCNH2) (Homo sapiens, UniProt Q12809); assay: Inhibition of human ERG expressed in CHO cells at 25 uM by whole-cell voltage-clamp analysis relative to control; format: cell-based; details: CHO cells expressing human ERG
Sequence of hERG (KCNH2) (Q12809 whole entry): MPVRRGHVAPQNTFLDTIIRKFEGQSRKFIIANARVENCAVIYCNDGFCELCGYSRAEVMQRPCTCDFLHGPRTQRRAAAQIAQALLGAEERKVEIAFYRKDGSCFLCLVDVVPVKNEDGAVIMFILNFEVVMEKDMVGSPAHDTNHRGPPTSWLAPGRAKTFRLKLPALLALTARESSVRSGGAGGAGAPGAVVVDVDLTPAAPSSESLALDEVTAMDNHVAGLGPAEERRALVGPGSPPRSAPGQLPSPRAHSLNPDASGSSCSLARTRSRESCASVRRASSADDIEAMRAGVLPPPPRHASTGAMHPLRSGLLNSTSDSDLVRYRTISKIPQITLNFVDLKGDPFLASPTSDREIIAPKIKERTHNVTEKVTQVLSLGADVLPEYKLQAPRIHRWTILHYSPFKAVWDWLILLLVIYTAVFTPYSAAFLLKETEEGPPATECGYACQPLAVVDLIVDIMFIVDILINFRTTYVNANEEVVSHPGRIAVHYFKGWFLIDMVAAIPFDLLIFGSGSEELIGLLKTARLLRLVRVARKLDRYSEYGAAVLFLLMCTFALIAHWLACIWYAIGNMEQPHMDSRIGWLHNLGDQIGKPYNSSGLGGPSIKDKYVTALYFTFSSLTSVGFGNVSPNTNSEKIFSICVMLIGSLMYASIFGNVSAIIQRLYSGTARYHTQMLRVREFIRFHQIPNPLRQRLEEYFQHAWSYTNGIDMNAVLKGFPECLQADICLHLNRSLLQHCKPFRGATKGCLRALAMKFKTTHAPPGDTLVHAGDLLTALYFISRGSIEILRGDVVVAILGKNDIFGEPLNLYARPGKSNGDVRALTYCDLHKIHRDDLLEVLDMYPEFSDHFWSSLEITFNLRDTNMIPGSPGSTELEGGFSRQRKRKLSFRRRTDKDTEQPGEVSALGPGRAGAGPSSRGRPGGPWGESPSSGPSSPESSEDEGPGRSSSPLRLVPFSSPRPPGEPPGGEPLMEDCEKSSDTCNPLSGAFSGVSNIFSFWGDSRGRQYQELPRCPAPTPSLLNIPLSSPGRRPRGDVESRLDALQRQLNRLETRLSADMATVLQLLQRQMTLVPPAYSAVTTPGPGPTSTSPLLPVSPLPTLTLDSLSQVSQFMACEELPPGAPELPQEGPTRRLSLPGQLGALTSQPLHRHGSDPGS
Summary of the method: (§3)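 CHO cells expressing hERG were held in Dulbecco's PBS with Ca/Mg, pH 7–7.2, at room temperature. Tail currents were recorded by automated whole-cell voltage clamp after 300 s exposure. […] Quinidine served as positive control and 0.25% DMSO buffer as negative control.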

[24] = target: Voltage-gated inwardly rectifying potassium channel KCNH2 (Homo sapiens, UniProt Q12809); assay: Inhibition of human ERG expressed in CHO cells by whole-cell voltage-clamp analysis; format: cell-based; summary of the method: as §3
Sequence of Voltage-gated inwardly rectifying potassium channel KCNH2 (Q12809 whole entry): as above

Row | Compound | IC50 (CWR22R [1]) [µM] | IC70 (CWR22R [1]) [µM] | T/C (VCaP) | T/C (LNCaP [2]) | T/C (LNCaP [3]) | T/C (LNCaP [4]) | T/C (LNCaP [5]) [%] | T/C (CWR22R [6]) | T/C (CWR22R [7]) | T/C (DU-145 [8]) | T/C (DU-145 [9]) | T/C (DU-145 [10]) | T/C (DU-145 [11]) [%] | other results
1 | CC1(C)C(=O)N(c2ccc(C#N)cc2C(F)(F)F)C(=S)N1c1cccc(S(F)(F)(F)(F)F)c1 | 100 | > 100 | 64% | 91% | 85% | 36% | 32 | 93% | 51% | 107% | 116% | 96% | 87 | –
2 | CC1(C)C(=O)N(c2ccc(C#N)cc2C(F)(F)F)C(=S)N1c1ccc(S(F)(F)(F)(F)F)cc1 | 5.4 | 8.45 | 74% | 76% | 82% | 12% | 10 | 78% | 12% | 111% | 102% | 53% | 37 | –
3 | CC1(C)C(=O)N(c2cccc(S(F)(F)(F)(F)F)c2)C(=S)N1c1cccc(C(F)(F)F)c1 | 100 | > 100 | 71% | 94% | 80% | 23% | 33 | 79% | 55% | 96% | 105% | 83% | 85 | –
4 | CC(O)(CSc1cc(C(F)(F)F)cc(C(F)(F)F)c1)C(=O)Nc1cccc(C(F)(F)C(F)(F)F)c1 (racemic) | 4.2 | 5.41 | 102% | 93% | 111% | 8% | 6 | 75% | 5% | 123% | 133% | 22% | 8 | T/C (MCF7 [12]): 115%; T/C (MCF7 [13]): 118%; T/C (MCF7 [14]): 111%; T/C (MCF7 [15]): 119%; T/C (MCF7 [16]): 109%; T/C (MCF7 [17]): 36%; T/C (MCF7 [18]): 10%; T/C (MCF7 [19]): 5%; IC50 (MCF7 [20]): 8.52 µM; IC70 (MCF7 [20]): 10.8 µM
5 | CC(O)(COc1ccc(C(F)(F)C(F)(F)F)cc1)C(=O)Nc1cc(C(F)(F)F)cc(C(F)(F)F)c1 (racemic) | 2.5 | 3.11 | 45% | 94% | 93% | 9% | 2 | 29% | 3% | 108% | 108% | 13% | 3 | T/C (MCF7 [12]): 100%; T/C (MCF7 [13]): 112%; T/C (MCF7 [14]): 116%; T/C (MCF7 [15]): 115%; T/C (MCF7 [16]): 57%; T/C (MCF7 [17]): 26%; T/C (MCF7 [18]): 3%; T/C (MCF7 [19]): 3%; IC50 (MCF7 [20]): 4.01 µM; IC70 (MCF7 [20]): 6.15 µM
6 | CC(O)(COc1cccc(S(F)(F)(F)(F)F)c1)C(=O)Nc1cc(C(F)(F)F)cc(C(F)(F)F)c1 (racemic) | 2.3 | 3.17 | 34% | 89% | 83% | 2% | 1 | 29% | 2% | 105% | 105% | 6% | 3 | –
7 | CC(O)(COc1ccc(S(F)(F)(F)(F)F)cc1)C(=O)Nc1cc(C(F)(F)F)cc(C(F)(F)F)c1 (racemic) | 3.2 | 4.07 | 30% | 92% | 97% | 8% | 2 | 52% | 4% | 106% | 104% | 16% | 6 | microsomal CLint at 3 µM [21]: 3.08 µL/min/mg; half-life at 3 µM [22]: 7.5 h; fraction unbound at 5 µM [23]: 0.091; inhibition at 25 µM (hERG (KCNH2)): 13.4%; IC50 [24]: > 25 µM
8 | CC(O)(COc1cc(C(F)(F)F)cc(C(F)(F)F)c1)C(=O)Nc1cccc(S(F)(F)(F)(F)F)c1 (racemic) | 6.5 | 7.75 | 33% | 96% | 67% | 2% | 1 | 102% | 2% | 114% | 115% | 12% | 5 | –
9 | CC(O)(COc1cccc(S(F)(F)(F)(F)F)c1)C(=O)Nc1ccc([N+](=O)[O-])c(C(F)(F)F)c1 (racemic) | 5.4 | 5.77 to 6.98 | 81 - 87% | 94 - 104% | 100 - 103% | 1 - 3% | -1 | 62 - 92% | 2 - 3% | 116 - 124% | 116% | 9 - 16% | 1 | microsomal CLint at 3 µM [21]: 3.21 µL/min/mg; half-life at 3 µM [22]: 7.18 h; fraction unbound at 5 µM [23]: 0.015; inhibition at 25 µM (hERG (KCNH2)): 38.1%; IC50 [24]: > 25 µM
10 | CC(O)(COc1cc(C(F)(F)F)cc(C(F)(F)F)c1)C(=O)Nc1ccc(S(F)(F)(F)(F)F)cc1 (racemic) | 7 | 8.27 | 37% | 88% | 93% | 6% | 2 | 103% | 4% | 105% | 117% | 15% | 5 | –
11 | CC(O)(COc1ccccc1C(F)(F)F)C(=O)Nc1ccc(S(F)(F)(F)(F)F)cc1 (racemic) | 1.4 | – | 19 - 45% | 85 - 89% | 83 - 84% | 1 - 2% | 1 | 2 - 9% | 1 - 2% | 108 - 125% | 15 - 117% | 1 - 20% | 4 | microsomal CLint at 3 µM [21]: 22 µL/min/mg; half-life at 3 µM [22]: 1.05 h; fraction unbound at 5 µM [23]: 0.014; inhibition at 25 µM (hERG (KCNH2)): 26.3%; IC50 [24]: > 25 µM

From ChEMBL document CHEMBL4364301 (Eur J Med Chem, 2019)
